Calls of active or inactive are those of the source.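 Rule for the calls, unless noted: active = viability at or below 10% of carrier control in both of two separate runs; inconclusive = viability at or below 10% in only one of the two runs; inactive = the rest.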
Tests used:
[1] = Her2 expression decrease, cell viability multiplex – SKBR3 breast tumor cells, AlphaScreen, ATP viability, primary screen (AID 461;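 active = Her2 level under about 52% in both replicate screens, with viability over 70% of control, limit read from the data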;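 for Her2 level: lower value means less Her2 protein in the cells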;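 for viability: percent of carrier control wells set as 100% viability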); details: SKBR3 Her2 protein level, 18-24 h, measured here: SKBR3 viability, ATP luminescence, at 10 µM
[2] = target: Receptor tyrosine-protein kinase erbB-2 (Homo sapiens) (UniProt P04626); assay: as above; details: 18-24 h, at 10 µM, stronger effect = lower value
Receptor tyrosine-protein kinase erbB-2 (Homo sapiens), sequence (P04626 whole entry, looked up): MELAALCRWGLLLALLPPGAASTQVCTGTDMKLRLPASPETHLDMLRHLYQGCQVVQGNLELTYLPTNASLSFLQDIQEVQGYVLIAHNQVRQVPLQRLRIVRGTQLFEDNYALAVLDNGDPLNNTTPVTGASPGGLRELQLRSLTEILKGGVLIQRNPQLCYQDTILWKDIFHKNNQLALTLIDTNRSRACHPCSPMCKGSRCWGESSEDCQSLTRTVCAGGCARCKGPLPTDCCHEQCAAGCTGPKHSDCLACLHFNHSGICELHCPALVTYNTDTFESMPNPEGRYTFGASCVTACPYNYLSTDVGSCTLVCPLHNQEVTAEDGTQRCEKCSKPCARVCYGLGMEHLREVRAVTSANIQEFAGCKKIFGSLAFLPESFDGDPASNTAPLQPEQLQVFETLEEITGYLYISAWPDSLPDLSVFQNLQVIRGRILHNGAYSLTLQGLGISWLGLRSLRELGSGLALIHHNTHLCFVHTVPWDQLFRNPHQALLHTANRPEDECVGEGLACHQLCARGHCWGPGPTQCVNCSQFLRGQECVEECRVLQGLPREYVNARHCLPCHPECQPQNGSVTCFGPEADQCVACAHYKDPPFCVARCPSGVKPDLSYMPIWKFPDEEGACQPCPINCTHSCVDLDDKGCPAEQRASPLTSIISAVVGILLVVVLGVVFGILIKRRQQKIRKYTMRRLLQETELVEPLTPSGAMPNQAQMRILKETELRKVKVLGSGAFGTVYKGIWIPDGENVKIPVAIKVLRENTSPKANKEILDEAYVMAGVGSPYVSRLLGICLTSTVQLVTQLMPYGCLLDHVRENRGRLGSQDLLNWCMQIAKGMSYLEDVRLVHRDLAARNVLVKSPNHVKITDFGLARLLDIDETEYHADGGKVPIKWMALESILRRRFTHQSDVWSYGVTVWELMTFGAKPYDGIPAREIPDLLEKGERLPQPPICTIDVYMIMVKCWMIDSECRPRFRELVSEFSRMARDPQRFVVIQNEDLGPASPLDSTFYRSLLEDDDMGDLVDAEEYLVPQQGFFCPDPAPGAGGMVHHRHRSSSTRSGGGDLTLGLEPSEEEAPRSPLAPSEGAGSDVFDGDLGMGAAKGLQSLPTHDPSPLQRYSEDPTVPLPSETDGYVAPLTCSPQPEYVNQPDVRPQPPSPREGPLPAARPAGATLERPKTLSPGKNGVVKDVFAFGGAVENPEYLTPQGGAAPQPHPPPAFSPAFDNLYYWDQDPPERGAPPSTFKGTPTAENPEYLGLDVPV

[3] = reduced viability of SK-BR-3 breast cancer cells – cell-based, 24 h, human, pilot screen (AID 572); details: SK-BR-3 viability, CellTiter-Glo luminescence, at 10 µM, stronger effect = lower value;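 note: compound exposure lasted between 18 and 24 h rather than exactly 24 h; 100% = carrier-treated control wells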
[4] = HUVEC growth inhibition – cell-based, human, primary screen (AID 575;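 active = viability at or below 30% in both replicate assays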;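 note: 100% = median of untreated cell wells with 0.1% DMSO on each plate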); details: HUVEC proliferation, CellTiter-Glo luminescence, 72 h; at 10 µM; stronger effect = lower value
How it was run: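 Material: primary human umbilical vein endothelial cells / Schedule: 72 h exposure, 37 °C, 5% CO2, 30 min RT equilibration / Signal: ATP-based CellTiter-Glo luminescent read / Read-out basis: percent of median DMSO-control luminescence / Control set: 32 DMSO-only cell-control wells (high), 32 MePR drug-control wells (low) per plate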

[5] = H69AR cell proliferation blockers – human, duplicate replicates, primary screen (AID 580;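 active = viability at or under a set limit in both replicates, limit being median viability minus 3 SD, cut at about 48% in these data, passing the limit was not always enough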;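 note: 100% = mean luminescence of untreated wells and 0% = no signal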); details: H69AR lung tumor cells viability, ATP luminescence, 72 h; at 10 µM; stronger effect = lower value
[6] = MRP1 drug-resistance reversers in H69AR cells – cell-based, doxorubicin co-treatment, pilot screen (AID 601;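 active = viability loss from added drug above about 55%, and viability with drug at most 40%, in both replicates, limit read from the data, passing the limit was not always enough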); details: CellTiter-Glo, 72 h, at 10 µM; for differential viability (reversal): stronger effect = higher value
[7] = yeast transport mutant growth inhibition pilot in 384-well plates, post-Golgi transport modulator project (AID 636; in the data active = inhibition above about 31%); details: absorbance 615 nm, about 18 h, stronger effect = higher value
[8] = growth suppression of yeast trafficking mutant, preliminary HTS, modulators of trafficking downstream of Golgi apparatus project, 1536-format plate, OD 615 nm (AID 637; in the data active = inhibition above about 30%); details: yeast transport mutant growth, absorbance 615 nm, 18 h; stronger effect = higher value
[9] = H69AR cells + 2 uM doxorubicin, measured here: viability with 2 uM doxorubicin, stronger effect = lower value
[10] = H69AR cells, compound alone cytotoxicity

Compound | viability [1] [%] | Her2 level [2] | viability [3] | viability [4] | viability [5] | differential viability (reversal) ([6]; H69AR cells + 2 uM doxorubicin) | viability [6, 9] [%] | viability [6, 10] [%] | inhibition [7] | inhibition [8]
Cc1c(NS(=O)(=O)c2ccc3c(c2)c(=O)n(C)c(=O)n3C)c(=O)n(-c2ccccc2)n1C | 99.5 | 85.5% (inactive) | 99.5% (inactive) | 77.8% (inactive) | 95.7% (inactive) | 6.11% (inactive) | 89.6 | 95.7 | -4.4% (inactive) | 7.7% (inactive)
COc1ccc(N(CC(=O)NC2CCCC2)C(=O)Cn2nnc(-c3ccc(C)cc3)n2)cc1 | 79 | 99.5% (inactive) | 79% (inactive) | 95.5% (inactive) | 89.1% (inactive) | -4.01% (inactive) | 93.1 | 89.1 | 2.76% (inactive) | -7.58% (inactive)
COc1ccc(-c2nnc(SCC#N)o2)cc1 | 104 | 91.5% (inactive) | 104% (inactive) | 107% (inactive) | 103% (inactive) | 13.6% (inactive) | 89.1 | 103 | -5.47% (inactive) | 0.65% (inactive)
O=C1CC2CS(=O)(=O)CC2N1c1ccc(Oc2ccccc2)cc1 (stereo not given) | 99 | 87% (inactive) | 99% (inactive) | 78.6% (inactive) | 95.6% (inactive) | -2.44% (inactive) | 98 | 95.6 | -5.47% (inactive) | 3.11% (inactive)
O=C1CSC(=Nc2ccc(O)cc2)N1c1ccc(O)cc1 | 93 | 89.5% (inactive) | 93% (inactive) | 89.2% (inactive) | 91.4% (inactive) | 9.79% (inactive) | 81.6 | 91.4 | -7.07% (inactive) | -1.64% (inactive)
Cc1nnc(SCC(=O)N2c3ccccc3CC2C)s1 (stereo not given) | 105 | 106% (inactive) | 105% (inactive) | 99.3% (inactive) | 92% (inactive) | -0.71% (inactive) | 92.7 | 92 | -1.73% (inactive) | 0.81% (inactive)
O=C(CSc1nnc(-c2ccccc2Cl)n1Cc1ccco1)Nc1ccc2c(c1)OCCO2 | 83.5 | 80% (inactive) | 83.5% (inactive) | 93.9% (inactive) | 77.7% (inactive) | -12.8% (inactive) | 90.5 | 77.7 | -3.07% (inactive) | -4.75% (inactive)
Cc1cc(C)c2cc3c(ccn3C3OC[C@H](O)[C@H](O)[C@H]3O)cc2n1 (stereo not given in full) | 95 | 105% (inactive) | 95% (inactive) | 90.2% (inactive) | 97.4% (inactive) | 7.18% (inactive) | 90.3 | 97.4 | -1.92% (inactive) | 1% (inactive)
CCOc1cc(C2c3c(n[nH]c3C)C(=O)N2c2ccc(Br)cc2)ccc1O (stereo not given) | 102 | 71.5% (inactive) | 102% (inactive) | 53.1% (inactive) | 72.9% (inactive) | 9.98% (inactive) | 62.9 | 72.9 | -4.27% (inactive) | 3.44% (inactive)
O=C(OCc1cc2ccccc2[nH]c1=O)c1ccncc1 | 90.5 | 89% (inactive) | 90.5% (inactive) | 76.4% (inactive) | 79.2% (inactive) | -10.5% (inactive) | 89.7 | 79.2 | -4.34% (inactive) | -2.74% (inactive)
C=C(C)Cn1c(SCC)nc2ccccc2c1=O | 93 | 97.5% (inactive) | 93% (inactive) | 104% (inactive) | 85.6% (inactive) | -3% (inactive) | 88.6 | 85.6 | -5.39% (inactive) | -3.27% (inactive)
CCCS(=O)(=O)NCCc1cc2cc(C)c(C)cc2[nH]c1=O | 106 | 90% (inactive) | 106% (inactive) | 101% (inactive) | 96.3% (inactive) | 8.55% (inactive) | 87.7 | 96.3 | -8.22% (inactive) | -0.63% (inactive)
O=C(Nc1ccccc1)c1cccnc1N1CCOCC1 | 94 | 80% (inactive) | 94% (inactive) | 105% (inactive) | 102% (inactive) | 18.2% (inactive) | 84.1 | 102 | -0.92% (inactive) | -2.73% (inactive)
CC1CCCCC1NC(=O)Cn1nnc(-c2ccc(Cl)cc2)n1 (stereo not given) | 86 | 92.5% (inactive) | 86% (inactive) | 72.7% (inactive) | 91.9% (inactive) | 14.6% (inactive) | 77.3 | 91.9 | -1.3% (inactive) | -5.4% (inactive)
